Measured values reported in ChEMBL document CHEMBL1629555, “Antimalarial activity of phenylthiazolyl-bearing hydroxamate-based histone deacetylase inhibitors” (Antimicrob Agents Chemother, 2008).
Activity calls are given as the source filed them. The rule behind the calls is not given here.

Assays:
[1] = tested on: Plasmodium falciparum; experiment: Antimalarial activity against drug-resistant Plasmodium falciparum D6 infected in Aotus lemurinus lemurinus monkey; format: functional, organism-based
[2] = Cytotoxicity against mouse RAW264.7 cells by MTT assay; format: cell-based; settings: read-out: LD50 (the source's name)
Summary of the method: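 LC50 in RAW macrophages was determined by MTT assay, given as the mean of 2–4 experiments with range. Selectivity index = RAW LC50 / lowest P. falciparum IC50.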

[3] = Cytotoxicity against african green monkey Vero cells by MTT assay; format: cell-based; settings: chlorocebus sabaeus, read-out: LC50 (the source's name)
[4] = tested on: Plasmodium falciparum; experiment: Antimalarial activity against Plasmodium falciparum at 10 nM after 3.5 hrs; format: functional, organism-based
Summary of the method: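 Infected erythrocytes were exposed to compound for 3.5 h, washed, and returned to culture. Parasite growth was compared with matched controls after 48 h.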

[5] = Inhibition of histone deacetylase assessed as alteration of histone H3 acetylation by cell-based assay
Summary of the method: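 About 3 × 10^9 erythrocytes infected with late-trophozoite P. falciparum 3D7 were exposed to compound or to DMSO vehicle for 3.5 h at 37°C, and an untreated sample was taken at the start. Histones were extracted, about 6 × 10^8 parasites were loaded per lane on SDS–15% PAGE, and loading was checked by silver stain. Western blots were probed with anti-tetraacetyl-H4 and anti-diacetyl-H3 antisera and detected by ECL.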

[6] = tested on: Plasmodium berghei; experiment: Antimalarial activity against Plasmodium berghei infected in mouse assessed as effect on curate rate at split dose of 40 mg/kg/day, po for 3 days; format: functional, organism-based
Summary of the method: (§1)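 Mice were infected ip with 10^6 P. berghei-parasitized erythrocytes. The compound was given in hydroxyethylcellulose-Tween 20 vehicle, 5 mice per group, starting on day 3 post-infection. Regimens were once-daily or split daily oral doses over 3 days, subcutaneous dosing, or dosing over 7 days. Read-outs were posttreatment parasitemia on day 6 as a fraction of controls and the number of mice cured.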

[7] = tested on: Plasmodium berghei; experiment: Antimalarial activity against Plasmodium berghei infected in mouse assessed as effect on cure rate at 130 mg/kg/day, po for 7 days; format: functional, organism-based; summary of the method: as §1
[8] = tested on: Plasmodium berghei; experiment: Antimalarial activity against Plasmodium berghei infected in mouse assessed as effect on cure rate at 130 mg/kg/day, sc for 3 days; format: functional, organism-based; summary of the method: as §1
[9] = tested on: Plasmodium berghei; experiment: Antimalarial activity against Plasmodium berghei infected in mouse assessed as parasitemia level at single dose of 80 mg/kg/day, po for 3 days measured on day 6 relative to control; format: functional
Summary of the method: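 Mice infected intraperitoneally with 10^6 P. berghei-parasitized erythrocytes. Drug given orally once daily on days 3, 4 and 5 post-infection in hydroxyethylcellulose-Tween 20 vehicle, 5 mice per dose group. Parasitemia measured on day 6 and expressed as a fraction of untreated control parasitemia.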

[10] = tested on: Mus musculus; experiment: Toxicity in Plasmodium berghei-infected mouse assessed as mortality at split dose of 640 mg/kg/day, po for 3 days; format: organism-based; design: route oral; settings: in vivo, 72 h
[11] = tested on: Plasmodium berghei; experiment: Antimalarial activity against Plasmodium berghei infected in mouse assessed as parasitemia level at 52 mg/kg/day for 3 days measured on day 3 in presence of 64 mg/kg/day chloroquine (reference value: 0.46%); format: functional
Summary of the method: (§2)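 Mice were infected ip with 10^6 P. berghei-parasitized erythrocytes. The compound was given orally once daily on days 3, 4 and 5 post-infection in hydroxyethylcellulose-Tween 20 vehicle, alone or together with chloroquine, with 5 mice per dose group. Parasitemia (%) was read on days 3 and 6, and cures were counted as animals cured out of 5.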

[12] = tested on: Plasmodium berghei; experiment: Antimalarial activity against Plasmodium berghei infected in mouse assessed as parasitemia level at 160 mg/kg/day for 3 days measured on day 6 in presence of 2 mg/kg/day chloroquine (reference value: 37%); format: functional; summary of the method: as §2
[13] = tested on: Plasmodium berghei; experiment: Antimalarial activity against Plasmodium berghei infected in mouse assessed as parasitemia level at 52 mg/kg/day for 3 days measured on day 6 in presence of 64 mg/kg/day chloroquine; format: functional; summary of the method: as §2
[14] = tested on: Plasmodium berghei; experiment: Antimalarial activity against Plasmodium berghei infected in mouse assessed as effect on cure rate at 32 mg/kg/day for 3 days measured on day 6 in presence of 3.6 mg/kg/day chloroquine; format: functional, organism-based; summary of the method: as §2
[15] = tested on: Plasmodium berghei; experiment: Antimalarial activity against Plasmodium berghei infected in mouse assessed as effect on cure rate at 3.2 mg/kg/day for 3 days measured on day 6 in presence of 4 mg/kg/day chloroquine (reference value: 37%); format: functional, organism-based
[16] = tested on: Mus musculus; experiment: Toxicity in Plasmodium berghei-infected mouse assessed as mortality at split dose of 130 mg/kg/day, po for 7 days; format: organism-based; design: route oral; settings: in vivo, 168 h
[17] = tested on: Mus musculus; experiment: Toxicity in Plasmodium berghei-infected mouse assessed as mortality at split dose of 130 mg/kg/day, sc for 3 days measured on day 5; format: organism-based; design: route subcutaneous; settings: in vivo, 72 h
[18] = Half life in mouse liver microsomes by LC/MS analysis; format: ADME, Microsome
[19] = Half life in human liver microsome by LC/MS analysis; format: ADME; settings: liver microsomes
[20] = Half life in ICR mouse at 50 mg/kg/day, po by LC/MS analysis; format: ADME, organism-based; design: route oral; settings: in vivo
Summary of the method: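 Male ICR mice, 8 weeks old, got one 50 mg/kg dose either orally or subcutaneously, with three groups of six mice per route. One mouse per group was killed at 15, 30 and 60 min and at 3, 6 and 24 h. Plasma was deproteinized with 2 volumes of acetonitrile and analysed by LC-MS/MS on a C18 column against 0–500 ng/ml standards, with parent and acid metabolite measured in the same sample. Each six-mouse group was treated as one "animal" and fitted to a two-compartment model. AUC was taken by the linear trapezoidal rule extrapolated to infinity, and Cmax and Tmax were read per "animal".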

[21] = tested on: Plasmodium berghei; experiment: Antimalarial activity against Plasmodium berghei infected in mouse assessed as parasitemia level at 320 mg/kg/day for 3 days measured on day 3 (reference value: 0.46%); format: functional; summary of the method: as §2
[22] = tested on: Plasmodium berghei; experiment: Antimalarial activity against Plasmodium berghei infected in mouse assessed as parasitemia level at 3.2 mg/kg/day for 3 days measured on day 3 (reference value: 0.46%); format: functional
[23] = tested on: Plasmodium berghei; experiment: Antimalarial activity against Plasmodium berghei infected in mouse assessed as parasitemia level at 0.32 mg/kg/day for 3 days measured on day 3 (reference value: 0.46%); format: functional
[24] = tested on: Plasmodium berghei; experiment: Antimalarial activity against Plasmodium berghei infected in mouse assessed as parasitemia level at 160 mg/kg/day for 3 days measured on day 6 (reference value: 37%); format: functional; summary of the method: as §2
[25] = tested on: Plasmodium berghei; experiment: Antimalarial activity against Plasmodium berghei infected in mouse assessed as effect on cure rate at 32 mg/kg/day for 3 days; format: functional, organism-based; summary of the method: as §2
[26] = tested on: Plasmodium falciparum; experiment: Antimicrobial activity against Plasmodium falciparum W2 at […] in presence of azithromycin; format: functional
Summary of the method: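 In vitro fixed-ratio isobologram using a SYBR green I fluorescence assay. […] IC50s were standardized and FIC50 and ΣFIC50 calculated by the Berenbaum method. Reported as the average ΣFIC across dilutions or the average maximum ΣFIC, from at least 2 experiments.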

[27] = tested on: Plasmodium falciparum; experiment: Antimicrobial activity against Plasmodium falciparum D6 infected in Aotus lemurinus lemurinus monkey at […] in presence of azithromycin; format: functional
[28] = tested on: Plasmodium falciparum; experiment: Antimicrobial activity against Plasmodium falciparum D6 infected in Aotus lemurinus lemurinus monkey at […] in presence of artemisinin; format: functional
[29] = tested on: Plasmodium falciparum; experiment: Antimalarial activity against Plasmodium falciparum infected in mouse RAW264.7 cells; format: functional, organism-based
[30] = tested on: Plasmodium berghei; experiment: Antimalarial activity against Plasmodium berghei infected in mouse assessed as effect on cure rate at 52 mg/kg/day for 3 days measured on day 6 in presence of 64 mg/kg/day chloroquine; format: functional, organism-based; summary of the method: as §2

In the case of `Nc1cccc(-c2csc(NC(=O)CCCCCCC(=O)NO)n2)c1`, the IC50 [1] is reported as 0.8 nM, the CC50 [2] is reported as 600 nM and the CC50 [3] is reported as 950 nM. For the same compound, the Activity [4] was “Active”, the IC50 [5] was 10.4 nM and the Activity [6] was “inactive”. The Activity [7] was “inactive”, the Activity [8] was “inactive” and the “fold change (FC)” value [9] was 0.096. The Activity [10] was “Non-toxic”, the Activity [11] was 0.48% and the Activity [12] was 0.36%. For the same compound, the Activity [13] was 0%, the Activity [14] was “inactive” and the Activity [15] was “inactive”. For the same compound, the Activity [16] was “Non-toxic”, the Activity [17] was “Toxic” and the half-life [18] was 0.183 h. It also gave a half-life [19] of over 1 h, a half-life [20] of 3.5 h and an Activity [21] of 0.52%. The Activity [22] was 0.64%, the Activity [23] was 0.62% and the Activity [24] was 8.8%. The Activity [25] was “inactive”, the “fractional inhibitory concentration index (FICI)” value [26] was 1.5 and the “fractional inhibitory concentration index (FICI)” value [27] was 1.7. The “fractional inhibitory concentration index (FICI)” value [28] was 2.1, the IC50 [29] was 0.59 nM and the Activity [30] was “inactive”.
